Source: PubChem BioAssay (Broad Institute)
esBAF inh: Bmi1 luciferase reporter increase in mESCs, primary screen, esBAF inhibitor project, mouse ES cells, Bmi1 luciferase knock-in, single point. 24 h; 100% = twice the neutral-well signal. reporter increase, % at 12.5 µM. AID 602393, 2012. 350,000 tested, 2% active; in the data active = activation above about 40%; inconclusive = no clear call, values can overlap the other calls;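 also: 0% = median of the plate's neutral control wells and 100% = double that signal; a rise in the Bmi1 reporter signal indicates esBAF inhibition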
MITF act: activators of MITF-driven TRPM1 promoter reporter, primary screen, cell-based, SK-MEL-5, luciferase, single point; SK-MEL-5 TRPM1-promoter luciferase, 24 h; % of positive control, neutral wells = 0; activation, % at 12.5 µM; 300,000 tested, 0.75% active; AID 588334, 2011;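 active = mean activation of at least 80% with every replicate also reaching 80%; inconclusive = mean reaches 80% but some replicate falls short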;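 also: 0% = neutral control wells and 100% = parthenolide positive control wells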
Xi reactivation: activators of inactive X chromosome reactivation, primary screen, imaging, XiGFP fibroblasts, GFP high-content imaging, set 2; XiGFP mouse fibroblasts, % GFP-positive cells imaging, 3 d; cells co-treated with 5-aza-dC sensitizer; scaled so ellipticine positive control = 100%; 360,000 tested, 0.055% active; activation, % at 7.58 µM;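 active = mean normalized replicate activation at least 10% and every replicate at or above 10%; inconclusive = only one of the two criteria met; inactive = mean below 10% and not all replicates reach 10%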;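 also: 0% = median of on-plate neutral control wells and 100% = ellipticine 6 µM median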
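Material: SV40-immortalized XiGFP fibroblast cells, line 68-5-11 | Buffer or medium: DMEM containing 5-aza-dC | Dosing: One concentration, pinned | Times: 3 d treatment, 15 min room-temperature fixation | Controls: Ellipticine 6 µM positive control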
Vif imaging: HIV Vif self-association inhibitors, primary screen, imaging, HEK293T, single point. HEK293T cells, Vif self-association by quenched fluorescence, 24 h. inhibition, % at 7.49 µM. 340,000 tested, 0.35% active. AID 602346, 2012; in the data active = inhibition above about 50%, passing the limit was not always enough; inconclusive = no clear call, values can overlap the other calls; inactive = below about 31%
Wnt bcat act: Wnt/beta-catenin pathway activators, primary screen, cell-based, plate reader, single point | Wnt/beta-catenin reporter cell assay, activator | activation, % at 9.35 µM | 300,000 tested, 1.2% active | AID 743398, 2014; in the data active = activation above about 30%, passing the limit was not always enough; inconclusive = no clear call, values can overlap the other calls;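 also: 0% = neutral control wells and 100% = positive control wells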
Starred values were filed as active, the others as inactive; ? = inconclusive; / = no result given. Sampled rows, rich in hits. Any-hit rate of the full collection: about 2.6%.

SMILES | esBAF inh | MITF act | Xi reactivation | Vif imaging | Wnt bcat act
CCc1ccc(-c2csc(NC(=O)C3=COCCO3)n2)cc1 | 74.7* | 82.3* | -0.1 | -3.2 | ?
Cc1nc(C)c(-c2csc(Nc3ccc(O)cc3C)n2)s1 | 19.1 | 24.6 | 0.0 | 11.7 | 1.8
CCN1[C@H](C(=O)OC)[C@@H](CO)[C@@H]2Cn3c(ccc(-c4cncnc4)c3=O)[C@@H]21 | -3.4 | / | 0.2 | / | /
O=C(C[C@@H]1C=C[C@@H](NC(=O)C2CC2)[C@@H](CO)O1)NCC1CC1 | 1.4 | / | -0.3 | / | /
CCCCN(C(=O)CC1OC(=O)c2ccccc21)c1c(N)n(CCCC)c(=O)[nH]c1=O (configuration not stated) | -1.7 | 0.7 | 0.0 | -4.3 | -0.3
O=C(CCl)N1c2ccccc2Oc2ccc3ccccc3c21 | 50.1* | -86.6 | -0.1 | 7.7 | 7.5
O=C1C2C3C=CC(O3)C2C(=O)N1N=Cc1cccc2ccccc12 (configuration not stated) | 45.9* | 11.0 | 0.6 | 3.3 | -2.1
CN(C)c1ccc(/C=N/c2cc(-c3ccccc3)nn2-c2ccccc2)cc1 | 62.1* | / | / | -3.0 | 21.2
COc1cccc(NC(=O)N(C)C[C@H]2Oc3cc(C#Cc4ccc(F)cc4)ccc3S(=O)(=O)N([C@@H](C)CO)C[C@H]2C)c1 | -10.4 | / | -1.2 | / | /
COc1ccc2c(c1)CCc1c-2n[nH]c1C(=O)NCCC(C)C | 2.3 | 55.4 | 0.3 | -9.0 | 30.6*
COCCNc1oc(/C=C/c2ccccc2)nc1C#N | / | 102.8* | 0.0 | 55.3* | 45.6*
COc1ccc(CCNC(=O)COC(=O)/C=C/c2ccc(OC)c(OC)c2)cc1 | / | -6.5 | 0.2 | 0.4 | -5.9
COC(=O)C1CCN(S(=O)(=O)c2c(C)n(C)c(=O)n(C)c2=O)CC1 | -8.2 | 0.5 | -0.2 | / | 47.6*
Cc1nc(NC(=O)CSc2ccc(-c3nc4ccccc4[nH]3)cn2)sc1C | / | 7.6 | / | / | /
Cc1noc(C)c1S(=O)(=O)N(C)C[C@H]1Oc2c(NS(=O)(=O)c3cn(C)cn3)cccc2C(=O)N([C@@H](C)CO)C[C@@H]1C | -2.7 | / | 0.4 | / | /
O=C(NCc1ccccc1Cl)c1cc2ccccc2oc1=O | 13.4 | / | 0.3 | 1.8 | 9.0
Oc1ccc(/C=N/Nc2ncnc3nc[nH]c23)cc1 | 0.3 | -2.1 | -0.7 | 6.4 | 1.4
CC=Cc1ccc2n(c1=O)C[C@@H]1[C@@H](CO)[C@H](C(=O)NCCN3CCCC3)N(C(=O)NC(C)C)[C@H]21 (mixture of isomers) | 3.0 | / | 0.1 | / | /
O=C(Nc1ccc(Br)c(Cl)c1)c1ccco1 | 51.7* | 60.8 | / | 16.4 | /
CC(=O)c1ccc2cccc3c2c1N=CN3C | -2.1 | -6.2 | / | 67.2* | /
O=C(C[C@@H]1CC[C@H](NS(=O)(=O)c2ccccc2)[C@H](CO)O1)N1CCC(Cc2ccccc2)CC1 | / | / | 0.3 | / | /
CCCCCCOc1ccc(/C(N)=N/O)cc1 | 74.5* | 42.3 | / | 14.5 | /
Cc1cccc(-c2nnc(-c3ccc4ccccc4c3)o2)c1 | -13.3 | 48.3 | 0.5 | 14.0 | -5.4
CCC(C)c1nc2ccsc2c(N2CCOC2=O)c1-c1ccccc1 (configuration not stated) | -7.5 | 3.5 | 18.8* | -1.0 | -0.2
c1csc(CSc2nc3ccccc3s2)c1 | / | 97.9* | / | 0.9 | /
SMILES | esBAF inh | MITF act | Xi reactivation | Vif imaging | Wnt bcat act
O=C(Nc1nc2ccsc2c(=O)s1)c1ccc(F)cc1Cl | / | / | 0.6 | 14.7 | 51.7*
O=C(OCc1ccccc1)c1ccc2c(c1)-c1ccccc1C2=O | / | 112.7* | / | -2.8 | 41.3*
N#C/C(=C/c1ccc(N2CCCCCC2)o1)c1ccc(Cl)cc1 | 1.0 | 16.9 | / | 10.2 | /
Cc1ccc(C)c(CSc2nnc(-c3ccccn3)n2N)c1 | 8.9 | / | / | 1.6 | -4.2
O=C(Nc1ccc(Cl)cc1C(F)(F)F)c1ccc(Cl)cc1 | 48.6* | 61.7 | / | 23.2 | ?
COc1ccc(NC(=O)c2cc(C3CC3)on2)c(OC)c1 | 53.3* | / | 0.3 | 6.2 | -3.1
O=C(Nc1ccccc1C(=O)O)c1cccc(C(=O)Nc2ccccc2C(=O)O)c1 | 4.1 | / | -0.1 | 110.1* | 0.6
Cc1ccc(S(=O)(=O)N(C)C[C@H]2Oc3ccc(NC(=O)NC4CCCCC4)cc3C(=O)N([C@@H](C)CO)C[C@@H]2C)cc1 | 0.8 | / | 0.0 | / | /
CCOC(=O)c1c(C)[nH]c(C(=O)COC(=O)c2cccnc2Cl)c1C | 64.8* | 82.9* | 0.1 | -9.3 | 16.4
CNC(=O)c1[nH]nc2c1CCc1cc(OC)ccc1-2 | 29.4 | 54.1 | 0.0 | -1.3 | 2.8
COc1ccc(Br)c(C(=O)Nc2nc3ccccc3[nH]2)c1 | 48.9* | 92.1* | 0.0 | 9.3 | 6.3
CN1[C@H](C(=O)NC2Cc3ccccc3C2)[C@@H](CO)[C@@H]2Cn3c(ccc(C4=CCCC4)c3=O)[C@@H]21 | 1.3 | / | 0.2 | / | /
CCCC(=O)N1CCC2(CC1)CN(C(=O)C1CCOCC1)[C@@H](CO)c1[nH]c3cc(OC)ccc3c12 | / | / | 0.1 | / | /
CCOc1ccccc1Nc1nc(-c2sc(NC(=O)c3cccc(Cl)c3)nc2C)cs1 | 64.4* | 16.0 | 0.1 | / | -0.3
COc1ccc(N=Cc2c(OC)ccc3ccccc23)cc1 | / | / | 0.3 | 5.5 | 1.2
C[C@@H]1CN([C@H](C)CO)C(=O)c2cc(NC(=O)C3CCCCC3)ccc2O[C@@H](C)CCCCO[C@H]1CN(C)C(=O)c1ccncc1 | 1.1 | / | 0.3 | / | /
Cc1ccc(NC(=O)O/N=C/c2ccc(N(C)C)cc2)cc1 | 55.7* | 52.8 | 0.0 | -4.8 | 11.4
Cc1ccc(S(=O)(=O)N(C)C[C@@H]2OCCCC[C@H](C)Oc3ccc(NC(=O)CCCN(C)C)cc3C(=O)N([C@@H](C)CO)C[C@H]2C)cc1 | -4.0 | / | 0.0 | / | /
C[C@H]1CCCCO[C@@H](CN(C)S(=O)(=O)c2ccccc2)[C@@H](C)CN([C@@H](C)CO)C(=O)c2cc(NC(=O)Nc3ccc(C(F)(F)F)cc3)ccc2O1 | -0.4 | / | 0.6 | / | /
CO[C@H]1CN(C)C(=O)c2ccc(NS(C)(=O)=O)cc2OC[C@H](C)N(C(=O)C2CC2)C[C@H]1C | -0.2 | / | -0.4 | / | /
Cc1nc2cc3ccccc3cc2s1 | 29.1 | 13.8 | 0.0 | 13.4 | -0.6
Cc1cccc2c(=O)n3c(cc12)-c1[nH]c2ccccc2c1CC3 | / | 19.1 | 1.7 | -8.9 | -6.1
COc1ccc(NC(=O)CN(C)C(=O)c2ccc3c(c2)CC(c2ccccc2)OC3=O)cc1 (configuration not stated) | 5.8 | / | 0.3 | / | -0.9
Cc1ccc(C(=O)N(CCN2CCCCC2)CC2CCCN(C3CCCC3)C2)s1 (configuration not stated) | / | 95.3* | 0.1 | 4.3 | 15.4
Cc1ccc(C)c(NC(=O)CSc2nccn2Cc2ccco2)c1 | 55.7* | 31.4 | 0.2 | -8.2 | 7.3
C/C=C/c1cnc2c(c1)C(=O)N([C@H](C)CO)C[C@@H](C)[C@H](CN(C)C(=O)c1cccc(F)c1)O2 | 5.2 | / | -0.9 | / | /
